From ChEMBL document CHEMBL1126909, “Synthesis and pharmacological examination of benzofuran, indan, and tetralin analogues of 3,4-(methylenedioxy)amphetamine” (J Med Chem, 1993)
Calls of active or inactive are those of the source.

What was measured:
[1] = tested on: Rattus norvegicus; test: Number of animals tested to that of number of animals disrupted in S-1c trained at 0.215 mg/kg; Number of animals tested=10; format: functional
In short: (§1)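 Drug-discrimination rats were male Sprague-Dawley, 175–200 g, kept at about 80% of free-feeding weight. They were trained against saline on (S)-1c·HCl 1.75 mg/kg, 3·HCl 1.71 mg/kg or (S)-amphetamine sulfate 1 mg/kg. Test drug was given ip in 0.9% saline at 1 mL/kg, 30 min before sessions run under extinction. A session ended at 50 presses on one lever; failing 50 presses within 5 min was scored as disrupted.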

[2] = tested on: Rattus norvegicus; test: Number of animals tested to that of number of animals disrupted in 3 trained at 0.108 mg/kg; Number of animals tested=8; format: functional; in short: as §1
[3] = tested on: Rattus norvegicus; test: Number of animals tested to that of number of animals disrupted in 3 trained at 0.215 mg/kg; Number of animals tested=11; format: functional; in short: as §1
[4] = tested on: Rattus norvegicus; test: Number of animals tested to that of number of animals disrupted in 3 trained at 0.429 mg/kg; Number of animals tested=12; format: functional; in short: as §1
[5] = tested on: Rattus norvegicus; test: Number of animals tested to that of number of animals disrupted in 3 trained at 0.643 mg/kg; Number of animals tested=12; format: functional; in short: as §1
[6] = tested on: Rattus norvegicus; test: Number of animals tested to that of number of animals disrupted in 3 trained at 0.857 mg/kg; Number of animals tested=11; format: functional; in short: as §1
[7] = tested on: Rattus norvegicus; test: Number of animals tested to that of number of animals disrupted in S-1c trained at 0.643 mg/kg; Number of animals tested=10; format: functional; in short: as §1
[8] = tested on: Rattus norvegicus; test: Number of animals tested to that of number of animals disrupted in S-1c trained at 0.857 mg/kg; Number of animals tested=10; format: functional; in short: as §1
[9] = tested on: Rattus norvegicus; test: Number of animals tested to that of number of animals disrupted in 3 trained at 1.286 mg/kg; Number of animals tested=8; format: functional; in short: as §1
[10] = tested on: Rattus norvegicus; test: Number of animals tested to that of number of animals disrupted in S-1c trained at 0.429 mg/kg; Number of animals tested=11; format: functional; in short: as §1
[11] = tested on: Rattus norvegicus; test: Tested for drug-discrimination stimulus effect at 0.215 mg/kg; 0.31-0.74; format: functional
[12] = tested on: Rattus norvegicus; test: Tested for drug-discrimination stimulus effect at 0.429 mg/kg; 0.24-0.57; format: functional
In short: (§2)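 Male Sprague-Dawley rats (175–200 g) held at about 80% of free-feeding weight were trained on two levers to tell (S)-1c·HCl 1.75 mg/kg from saline. Test drugs were given in 0.9% saline, ip, 30 min before sessions run under extinction. A session ended at 50 presses on one lever, or was scored disrupted if not done within 5 min. %SDL counts nondisrupted rats. ED50 and 95% CI were derived by Litchfield–Wilcoxon.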

[13] = species on record: Rattus norvegicus; test: Inhibitory concentration against [3H]- 5-HT uptake in crude rat synaptosomes; format: functional; settings: Brain
In short: (§3)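 Crude synaptosomes from male Sprague-Dawley rat tissue homogenised in ice-cold isotonic sucrose. Preincubated 5 min at 37 °C under aeration with pargyline (final 100 μM), then chilled. Tritiated transmitter added at 10 nM final and uptake run 5 min at 37 °C. Catecholamine buffer had 0.06 mM ascorbate. Filtered and counted by scintillation. 9–10 concentrations in triplicate, 3–4 experiments, four-parameter logistic fit for IC50 ± SEM.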

[14] = species on record: Rattus norvegicus; test: Inhibitory concentration against [3H]- DA uptake, p<0.0001; format: functional
[15] = species on record: Rattus norvegicus; test: Inhibitory concentration against [3H]- NE uptake in crude rat synaptosomes; format: functional; settings: Brain; in short: as §3
[16] = tested on: Rattus norvegicus; test: Percentage of nondisrupted animals selecting drug liver in 3 trained at 0.429 mg/kg; SDL; format: functional
In short: (§4)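 Rats and training are as above: male Sprague-Dawley, food-restricted, with training doses per drug group. Test drug was given ip in saline 30 min before extinction sessions. %SDL is the share of nondisrupted rats reaching 50 presses on the drug lever. A rat not completing 50 presses in 5 min was scored as disrupted.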

[17] = tested on: Rattus norvegicus; test: Percentage of nondisrupted animals selecting drug liver in 3 trained at 0.643 mg/kg; SDL; format: functional; in short: as §4
[18] = tested on: Rattus norvegicus; test: Percentage of nondisrupted animals selecting drug liver in 3 trained at 1.286 mg/kg; SDL; format: functional; in short: as §4
[19] = tested on: Rattus norvegicus; test: Percentage of nondisrupted animals selecting drug liver in S-1c trained at 0.215 mg/kg; SDL; format: functional; in short: as §4
[20] = tested on: Rattus norvegicus; test: Percentage of nondisrupted animals selecting drug liver in S-1c trained at 0.429 mg/kg; SDL; format: functional
[21] = tested on: Rattus norvegicus; test: Percentage of nondisrupted animals selecting drug liver in S-1c trained at 0.643 mg/kg; SDL; format: functional
[22] = tested on: Rattus norvegicus; test: Percentage of nondisrupted animals selecting drug liver in S-1c trained at 0.857 mg/kg; SDL; format: functional
[23] = tested on: Rattus norvegicus; test: Percentage of nondisrupted animals selecting drug liver in 3 trained at 0.108 mg/kg; SDL; format: functional; in short: as §4
[24] = tested on: Rattus norvegicus; test: Percentage of nondisrupted animals selecting drug liver in 3 trained at 0.215 mg/kg; SDL; format: functional; in short: as §4
[25] = tested on: Rattus norvegicus; test: Percentage of nondisrupted animals selecting drug liver in 3 trained at 0.857 mg/kg; SDL; format: functional; in short: as §4
[26] = tested on: Rattus norvegicus; test: Number of animals tested to that of number of animals disrupted in (s)-amphetamine trained at 0.125 mg/kg; Number of animals tested=15; format: functional; in short: as §1
[27] = tested on: Rattus norvegicus; test: Number of animals tested to that of number of animals disrupted in (s)-amphetamine trained at 0.250 mg/kg; Number of animals tested=14; format: functional; settings: dose 0.25 mg/kg; in short: as §1
[28] = tested on: Rattus norvegicus; test: Number of animals tested to that of number of animals disrupted in (s)-amphetamine trained at 0.500 mg/kg; Number of animals tested=15; format: functional; settings: dose 0.5 mg/kg
[29] = tested on: Rattus norvegicus; test: Number of animals tested to that of number of animals disrupted in (s)-amphetamine trained at 1 mg/kg; Number of animals tested=10; format: functional; in short: as §1
[30] = tested on: Rattus norvegicus; test: Number of animals tested to that of number of animals disrupted in 3 trained at 0.125 mg/kg; Number of animals tested=10; format: functional; in short: as §1
[31] = tested on: Rattus norvegicus; test: Number of animals tested to that of number of animals disrupted in 3 trained at 0.250 mg/kg; Number of animals tested=11; format: functional; settings: dose 0.25 mg/kg; in short: as §1
[32] = tested on: Rattus norvegicus; test: Number of animals tested to that of number of animals disrupted in 3 trained at 0.500 mg/kg; Number of animals tested=12; format: functional; settings: dose 0.5 mg/kg; in short: as §1
[33] = tested on: Rattus norvegicus; test: Number of animals tested to that of number of animals disrupted in 3 trained at 1 mg/kg; Number of animals tested=10; format: functional; in short: as §1
[34] = tested on: Rattus norvegicus; test: Number of animals tested to that of number of animals disrupted in S-1c trained at 1 mg/kg; Number of animals tested=9; format: functional; in short: as §1
[35] = tested on: Rattus norvegicus; test: Number of animals tested to that of number of animals disrupted in S-1c trained at 0.125 mg/kg; Number of animals tested=14; format: functional; in short: as §1
[36] = tested on: Rattus norvegicus; test: Number of animals tested to that of number of animals disrupted in S-1c trained at 0.250 mg/kg; Number of animals tested=15; format: functional; settings: dose 0.25 mg/kg; in short: as §1
[37] = tested on: Rattus norvegicus; test: Number of animals tested to that of number of animals disrupted in S-1c trained at 0.500 mg/kg; Number of animals tested=15; format: functional; settings: dose 0.5 mg/kg; in short: as §1
[38] = tested on: Rattus norvegicus; test: Tested for drug-discrimination stimulus effect at 0.250 mg/kg in S-1c trained animals; 0.15-0.28; format: functional; in short: as §2
[39] = tested on: Rattus norvegicus; test: Tested for drug-discrimination stimulus effect at 0.250 mg/kg in s)-amphetamine trained animals; NS= No substitution; format: functional, organism-based; design: dose 0.25 mg/kg
In short: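 Food-restricted male Sprague-Dawley rats were trained to tell (S)-amphetamine sulfate 1 mg/kg from saline. Test drug was given ip in 0.9% saline 30 min before extinction sessions, with 50 presses on one lever required within 5 min. No substitution was defined as 59% or less of nondisrupted rats selecting the drug lever, judged on the maximum across doses.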

[40] = tested on: Rattus norvegicus; test: Percentage of nondisrupted animals selecting drug liver in 3 trained at 0.250 mg/kg; format: functional; settings: dose 0.25 mg/kg; in short: as §4
[41] = tested on: Rattus norvegicus; test: Percentage of nondisrupted animals selecting drug liver in 3 trained at 0.500 mg/kg; format: functional; settings: dose 0.5 mg/kg; in short: as §4
[42] = tested on: Rattus norvegicus; test: Percentage of nondisrupted animals selecting drug liver in 3 trained at 1 mg/kg; format: functional; in short: as §4
[43] = tested on: Rattus norvegicus; test: Percentage of nondisrupted animals selecting drug liver in S-1c trained at 0.125 mg/kg; format: functional; in short: as §4
[44] = tested on: Rattus norvegicus; test: Percentage of nondisrupted animals selecting drug liver in S-1c trained at 0.250 mg/kg; format: functional; settings: dose 0.25 mg/kg
[45] = tested on: Rattus norvegicus; test: Percentage of nondisrupted animals selecting drug liver in S-1c trained at 0.500 mg/kg; format: functional; settings: dose 0.5 mg/kg; in short: as §2
[46] = tested on: Rattus norvegicus; test: Percentage of nondisrupted animals selecting drug liver in S-1c trained at 1 mg/kg; format: functional
[47] = tested on: Rattus norvegicus; test: Percentage of nondisrupted animals selecting drug liver in (S)-amphetamine trained at 0.125 mg/kg; format: functional; in short: as §4
[48] = tested on: Rattus norvegicus; test: Percentage of nondisrupted animals selecting drug liver in (S)-amphetamine trained at 0.250 mg/kg; format: functional; settings: dose 0.25 mg/kg; in short: as §4
[49] = tested on: Rattus norvegicus; test: Percentage of nondisrupted animals selecting drug liver in (S)-amphetamine trained at 0.500 mg/kg; format: functional; settings: dose 0.5 mg/kg; in short: as §4
[50] = tested on: Rattus norvegicus; test: Percentage of nondisrupted animals selecting drug liver in (S)-amphetamine trained at 1 mg/kg; format: functional; in short: as §4
[51] = tested on: Rattus norvegicus; test: Percentage of nondisrupted animals selecting drug liver in 3 trained at 0.125 mg/kg; format: functional; in short: as §4
[52] = species on record: Rattus norvegicus; test: Inhibitory concentration against [3H]- DA uptake in crude rat synaptosomes; format: functional; settings: Brain; in short: as §3

CC(N)Cc1ccc2c(c1)CCO2 (configuration not stated)
Activity [1]: 2
Activity [2]: 3
Activity [3]: 8
Activity [4]: 6
Activity [5]: 4
Activity [6]: 4
Activity [7]: 3
Activity [8]: 4
Activity [9]: 5
Activity [10]: 5
ED50 [11]: 0.48 mg/kg
ED50 [12]: 0.37 mg/kg
IC50 [13]: 130 nM
IC50 [14]: 7090 nM
IC50 [15]: 3240 nM
SDL [16]: 50%
SDL [17]: 75%
SDL [18]: 100%
SDL [19]: 25%
SDL [20]: 50%
SDL [21]: 71%
SDL [22]: 100%
SDL [23]: 0%
SDL [24]: 33%
SDL [25]: 86%

CC(N)Cc1ccc2c(c1)CCC2 (configuration not stated)
Activity [26]: 2
Activity [27]: 2
Activity [28]: 7
Activity [29]: 6
Activity [30]: 2
Activity [31]: 5
Activity [32]: 6
Activity [33]: 8
Activity [34]: 2
Activity [35]: 3
Activity [36]: 5
Activity [37]: 3
ED50 [38]: 0.2 mg/kg
ED50 [39]: inactive
IC50 [13]: 82 nM
IC50 [15]: 849 nM
SDL [40]: 17%
SDL [41]: 83%
SDL [42]: 100%
SDL [43]: 9%
SDL [44]: 70%
SDL [45]: 100%
SDL [46]: 100%
SDL [47]: 0%
SDL [48]: 0%
SDL [49]: 0%
SDL [50]: 0%
SDL [51]: 13%
IC50 [52]: 1850 nM

CC(N)Cc1ccc2c(c1)CCCC2 (configuration not stated)
IC50 [13]: 121 nM
IC50 [15]: 3370 nM
IC50 [52]: 6440 nM
